IC50 and Uptake data for 5 molecules are collected here from ChEMBL document CHEMBL1124492, “Folate analogues. 32. Synthesis and biological evaluation of 2-desamino-2-methyl-N10-propargyl-5,8-dideazafolic acid and related compounds” (J Med Chem, 1989).

In assay [1] the target is T1, Thymidylate synthase (Homo sapiens, UniProt P04818). The experiment in a line: Inhibition of purified human thymidylate synthase from a SV40-transformed human fibroblast cell line cloned in Escherichia coli.
Assay [2] in a line: Inhibition of growth of colon adenocarcinoma SW 480 cells. Type of assay: functional, cell-based. To be noted: Homo sapiens, SW480.
Assay [3] can be described thus: Inhibition of growth of H35N cells. Type of assay: functional, cell-based.
For assay [4], the system named is H35R0.3. The experiment in a line: Inhibition of growth of H35R cells. Type of assay: functional, cell-based, Homo sapiens. To be noted: Rattus norvegicus.
Assay [5] can be described thus: Inhibition of growth of H35FF cells. Type of assay: functional, cell-based. Summed up: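 The H35FF line was derived from H35 cells by growth in 25 μM (6RS)-5-formyltetrahydrofolate, held constant, with FdUR raised from 0.3 nM in 3-fold steps to 100 nM. This selection amplifies thymidylate synthase to about 70 times the H35N level.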
Assay [6] deals with H35R0.3. The experiment in a line: Inhibition of (6RS)-5-formyltetrahydrofolate (2 uM) transport in H35 hepatoma cell cultured and % uptake was determined in presence of inhibitor (6RS)-5-formyltetrahydrofolate (50 uM). Format: functional, cell-based. Put shortly: (§1)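 H35 hepatoma cells were grown to confluence, washed twice with Hanks BSS and incubated at 37 °C. [3H]-(6RS)-5-formyltetrahydrofolate (2 μM, 3.8×10^5 dpm/nmol) was added with or without inhibitor, and uptake was sampled at 10 min, within its linear range. Uptake is expressed as percent of the no-inhibitor control, as the mean of duplicate samples.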

For assay [7], the system named is H35R0.3. The assay can be described thus: Inhibition of methotrexate (5 uM) transport in H35 hepatoma cell culture and % uptake was reported in presence of inhibitor aminopterin (50 uM). Type of assay: functional, cell-based. Put shortly:
(§2)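 Confluent H35 hepatoma monolayers were washed twice with Hanks BSS and held at 37 °C. [3H]methotrexate (5 μM, 5.5×10^5 dpm/nmol) was added with or without inhibitor, and uptake was taken at 4 min, within its linear range. Results are percent of the uninhibited control uptake, averaged from duplicate samples.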

In assay [8] the target is T2, Dihydrofolate reductase (Homo sapiens, UniProt P00374).
T2 sequence (P00374 whole entry): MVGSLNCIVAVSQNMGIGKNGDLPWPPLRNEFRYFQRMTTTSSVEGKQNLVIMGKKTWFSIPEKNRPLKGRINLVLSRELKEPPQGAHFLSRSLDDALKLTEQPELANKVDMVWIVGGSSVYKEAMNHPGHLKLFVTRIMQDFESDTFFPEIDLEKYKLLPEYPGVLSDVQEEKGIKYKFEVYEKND
The experiment in a line: Inhibition of pure human dihydrofolate reductase (DHFR) from lymphoblastoid cells.

The subject of assay [9] is H35R0.3. The assay can be described thus: Inhibition of methotrexate (5 uM) transport in H35 hepatoma cell culture and % uptake was reported in presence of inhibitor DMPDDF (50 uM). Type of assay: functional, cell-based. Put shortly:
as §2

Assay [10] has as its system Enterococcus faecium. The experiment in a line: Inhibition of growth of Staphylococcus faecium. Type of assay: functional, organism-based.
In assay [11] the test system is H35R0.3. The experiment in a line: Inhibition of (6RS)-5-formyltetrahydrofolate (2 uM) transport in H35 hepatoma cell culture and % uptake was determined in presence of inhibitor aminopterin (50 uM). Format: functional, cell-based. Summed up: as §1
Assay [12] has as its system Lymphoma cell line. The assay can be described thus: Inhibition of growth of tumor cells, manca human lymphoma cells. Format: functional, cell-based.
In assay [13] the target is T3, Thymidylate synthase (Lactobacillus casei, UniProt P00469).
T3 sequence (P00469 whole entry): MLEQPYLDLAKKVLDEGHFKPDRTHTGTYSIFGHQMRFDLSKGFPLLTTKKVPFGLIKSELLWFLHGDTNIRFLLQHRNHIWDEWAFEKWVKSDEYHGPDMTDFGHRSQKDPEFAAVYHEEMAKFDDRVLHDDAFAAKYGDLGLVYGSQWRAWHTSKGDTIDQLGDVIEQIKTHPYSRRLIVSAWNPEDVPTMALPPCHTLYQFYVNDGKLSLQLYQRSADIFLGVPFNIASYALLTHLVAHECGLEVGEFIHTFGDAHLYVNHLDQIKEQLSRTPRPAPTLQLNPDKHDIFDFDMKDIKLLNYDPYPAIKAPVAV
The assay can be described thus: Inhibition of thymidylate synthase in Lactobacillus casei. More on the design: species or system Lacticaseibacillus casei.

For assay [14], the system named is H35R0.3. The assay can be described thus: Inhibition of (6RS)-5-formyltetrahydrofolate (2 uM) transport in H35 hepatoma cell culture. Format: functional, cell-based. Summed up:
as §1

Assay [15] concerns the target Bifunctional purine biosynthesis protein ATIC (Homo sapiens, UniProt P31939). The experiment in a line: Inhibition of AICAR formyltransferase from extract of Manca human lymphoma cells. Format: cell-based.
Assay [16] relates to H35R0.3. The assay can be described thus: Inhibition of methotrexate (5 uM) transport in H35 hepatoma cell culture and % uptake was reported in presence of inhibitor PDDF (50 uM). Format: functional, cell-based. Summed up: as §2
Assay [17] addresses Dihydrofolate reductase (Lactobacillus casei, UniProt P00381). The assay can be described thus: Inhibition of dihydrofolate reductase in Lactobacillus casei. The arrangement: species or system Lacticaseibacillus casei.
For assay [18], the system named is H35R0.3. The assay can be described thus: Inhibition of methotrexate (5 uM) transport in H35 hepatoma cell culture. Type of assay: functional, cell-based. Put shortly:
as §2

Assay [19] has as its target T1, Thymidylate synthase. The experiment in a line: Inhibition of pure human thymidylate synthase from extract of Manca human lymphoma cells. Format: cell-based.
In assay [20] the test system is H35R0.3. The assay can be described thus: Inhibition of methotrexate (5 uM) transport in H35 hepatoma cell culture and % uptake was reported in presence of inhibitor methotrexate (50 uM). Format: functional, cell-based. Summed up:
as §2

In assay [21] the test system is H35R0.3. The assay can be described thus: Inhibition of methotrexate (5 uM) transport in H35 hepatoma cell culture and % uptake was reported in presence of inhibitor folic acid (50 uM). Type of assay: functional, cell-based. Summed up: as §2
For assay [22], the target named is T4, Trifunctional purine biosynthetic protein adenosine-3 (Homo sapiens, UniProt P22102).
T4 sequence (P22102 whole entry): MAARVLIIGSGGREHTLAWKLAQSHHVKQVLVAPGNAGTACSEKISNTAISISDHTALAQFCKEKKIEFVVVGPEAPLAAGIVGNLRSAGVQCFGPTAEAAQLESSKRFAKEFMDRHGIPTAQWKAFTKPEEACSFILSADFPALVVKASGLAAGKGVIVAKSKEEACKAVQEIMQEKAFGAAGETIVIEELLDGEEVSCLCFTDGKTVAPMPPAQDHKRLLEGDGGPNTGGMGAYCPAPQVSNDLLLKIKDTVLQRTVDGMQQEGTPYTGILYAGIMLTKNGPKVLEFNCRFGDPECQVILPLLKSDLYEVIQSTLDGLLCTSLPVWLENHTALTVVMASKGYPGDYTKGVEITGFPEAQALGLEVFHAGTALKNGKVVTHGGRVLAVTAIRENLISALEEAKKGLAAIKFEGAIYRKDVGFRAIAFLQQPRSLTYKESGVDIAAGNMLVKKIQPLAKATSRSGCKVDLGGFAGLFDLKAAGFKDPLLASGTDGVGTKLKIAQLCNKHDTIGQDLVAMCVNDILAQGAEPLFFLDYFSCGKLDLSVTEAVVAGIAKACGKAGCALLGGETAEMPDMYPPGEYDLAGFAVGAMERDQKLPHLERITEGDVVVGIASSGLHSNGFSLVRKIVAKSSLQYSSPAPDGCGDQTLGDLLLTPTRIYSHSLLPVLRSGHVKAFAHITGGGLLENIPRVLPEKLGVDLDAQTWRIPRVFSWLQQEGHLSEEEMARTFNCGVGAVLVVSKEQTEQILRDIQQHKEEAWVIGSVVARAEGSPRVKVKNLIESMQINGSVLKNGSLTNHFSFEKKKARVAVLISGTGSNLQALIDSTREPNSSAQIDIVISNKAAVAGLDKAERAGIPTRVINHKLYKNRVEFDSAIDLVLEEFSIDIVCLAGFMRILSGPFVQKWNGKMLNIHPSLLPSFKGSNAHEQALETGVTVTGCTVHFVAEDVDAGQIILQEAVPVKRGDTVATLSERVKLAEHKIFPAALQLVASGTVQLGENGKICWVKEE
The experiment in a line: Inhibition of GAR formyltransferase from extract of Manca human lymphoma cells. Format: cell-based.

In assay [23] the test system is Lacticaseibacillus casei. The assay can be described thus: Inhibition of growth of Lactobacillus casei. Type of assay: functional, organism-based.
Assay [24] deals with H35R0.3. The experiment in a line: Inhibition of (6RS)-5-formyltetrahydrofolate (2 uM) transport in H35 hepatoma cell culture and % uptake was determined in presence of inhibitor methotrexate (50 uM). Type of assay: functional, cell-based. Summed up:
as §1

Assay [25] relates to H35R0.3. The experiment in a line: Inhibition of (6RS)-5-formyltetrahydrofolate (2 uM) transport in H35 hepatoma cell culture and % uptake was determined in presence of inhibitor folic acid (50 uM). Type of assay: functional, cell-based. Summed up: as §1
The subject of assay [26] is H35R0.3. The experiment in a line: Inhibition of (6RS)-5-formyltetrahydrofolate (2 uM) transport in H35 hepatoma cell culture and % uptake was determined in presence of inhibitor PDDF (50 uM). Format: functional, cell-based. Summed up: as §1
Assay [27] relates to H35R0.3. The experiment in a line: Inhibition of (6RS)-5-formyltetrahydrofolate (2 uM) transport in H35 hepatoma cell culture and % uptake was determined in presence of inhibitor DMPDDF (50 uM). Format: functional, cell-based. Put shortly:
as §1

Assay [28] concerns H35R0.3. The assay can be described thus: Inhibition of methotrexate (5 uM) transport in H35 hepatoma cell culture and % uptake was reported in presence of inhibitor (6RS)-5-formyltetrahydrofolate (50 uM). Format: functional, cell-based. Summed up: as §2

T1 sequence (P04818 whole entry): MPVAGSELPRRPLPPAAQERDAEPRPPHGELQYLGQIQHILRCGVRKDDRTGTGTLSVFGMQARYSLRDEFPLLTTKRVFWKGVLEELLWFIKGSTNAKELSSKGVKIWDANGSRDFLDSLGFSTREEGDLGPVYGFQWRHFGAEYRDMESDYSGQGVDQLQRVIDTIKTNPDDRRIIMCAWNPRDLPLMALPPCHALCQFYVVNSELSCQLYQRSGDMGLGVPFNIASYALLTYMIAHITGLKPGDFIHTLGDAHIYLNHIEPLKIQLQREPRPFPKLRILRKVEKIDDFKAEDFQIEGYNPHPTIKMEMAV
Dihydrofolate reductase (Lactobacillus casei, UniProt P00381), sequence (P00381 whole entry): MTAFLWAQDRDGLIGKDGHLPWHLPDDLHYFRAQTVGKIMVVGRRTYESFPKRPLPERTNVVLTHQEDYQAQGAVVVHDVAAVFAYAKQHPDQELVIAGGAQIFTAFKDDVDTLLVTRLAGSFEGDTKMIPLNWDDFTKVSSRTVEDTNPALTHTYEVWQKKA
Bifunctional purine biosynthesis protein ATIC, sequence (P31939 whole entry): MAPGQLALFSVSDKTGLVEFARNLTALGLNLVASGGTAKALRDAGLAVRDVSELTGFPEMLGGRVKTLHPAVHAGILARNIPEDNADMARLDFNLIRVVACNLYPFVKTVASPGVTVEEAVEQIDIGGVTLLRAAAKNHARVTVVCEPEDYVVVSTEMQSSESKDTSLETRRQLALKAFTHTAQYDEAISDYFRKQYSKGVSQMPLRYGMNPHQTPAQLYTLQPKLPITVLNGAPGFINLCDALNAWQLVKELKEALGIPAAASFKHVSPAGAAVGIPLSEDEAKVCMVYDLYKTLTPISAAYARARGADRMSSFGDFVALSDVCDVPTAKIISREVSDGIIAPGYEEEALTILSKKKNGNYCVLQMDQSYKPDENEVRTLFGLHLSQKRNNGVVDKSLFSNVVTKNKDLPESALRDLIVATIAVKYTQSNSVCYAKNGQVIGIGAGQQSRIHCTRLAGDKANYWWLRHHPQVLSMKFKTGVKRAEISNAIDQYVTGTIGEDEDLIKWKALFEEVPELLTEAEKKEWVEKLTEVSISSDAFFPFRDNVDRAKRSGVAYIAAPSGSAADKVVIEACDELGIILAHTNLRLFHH

The term IC50 denotes the concentration at which inhibition is half-maximal. Read a low IC50 as higher potency. `C#CCN(Cc1ccc2nc(C)n(C)c(=O)c2c1)c1ccc(C(=O)NC(CCC(=O)O)C(=O)O)cc1` (centres undefined): the IC50 was 11300 nM in [1] and > 100000 nM in assay [2].

Consider `CN(Cc1cnc2nc(N)nc(N)c2n1)c1ccc(C(=O)N[C@@H](CCC(=O)O)C(=O)O)cc1` [METHOTREXATE], for which the IC50 in [3] was determined as 10 nM; in assay [4], 906 nM; in assay [5], 10 nM.

`C#CCN(Cc1ccc2nc(C(F)(F)F)nc(O)c2c1)c1ccc(C(=O)NC(CCC(=O)O)C(=O)O)cc1` (centres undefined): the IC50 in [2] is > 100000 nM.

Turning to `C#CCN(Cc1ccc2nc(C)nc(O)c2c1)c1ccc(C(=O)NC(CCC(=O)O)C(=O)O)cc1` (centres undefined), the Uptake in assay [6] amounted to 22%; in assay [7] it was 25%; in [9] it was 25%; in [11] it was 11%; in [14] it was 100%; in assay [16] it was 100%. In addition, the Uptake stood at 100% in assay [18]; 25% in assay [20]; 85% in [21]; 22% in assay [24]; 83% in [25]; 90% in assay [26]. Moreover, the Uptake in assay [27] was 8.5%; in [28] it was 25%. Also, the IC50 is > 30000 nM in assay [8]; 6 nM in assay [10]; 13 nM in assay [12]; 100 nM in [13]; > 60000 nM in assay [15]; 9.8 nM in [1]. Moreover, the IC50 in assay [17] was 35000 nM; in [19], 60 nM; in assay [3], 55 nM; in assay [4], 2240 nM; in [22] it was > 17000 nM; in [23], 22 nM. The IC50 came to 7280 nM in assay [5] and 50 nM in assay [2].

Turning to `C#CCN(Cc1ccc2[nH]c(N)nc(=O)c2c1)c1ccc(C(=O)NC(CCC(=O)O)C(=O)O)cc1` (centres undefined), the IC50 in assay [10] came to 0.13 nM; in [12] it was 560 nM; in [3], 3600 nM; in [4], 2000 nM; in assay [23], 0.4 nM.
